Active and inactive are the calls of the source. The rule behind the calls is not given here.
How the values were obtained:
Assay type in all cases: functional
[1] = Growth inhibition of human renal cancer cells after 48 hrs by coulter counter method; settings: Cancer cell lines
In short: (§1)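 NCI 60-line panel cells. Compound is dissolved in DMSO and diluted in phosphate-buffered saline, with final DMSO below 1%. It is added in duplicate wells to cultures at 6 × 10⁴ cells/ml and held at 37 °C, 5% CO₂, humidified, for 48 h. Cells are diluted 10-fold in saline, counted by Coulter counter and dilution-corrected. Vehicle controls contain PBS plus DMSO.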

[2] = Growth inhibition of human prostate cancer cells after 48 hrs by coulter counter method; settings: Cancer cell lines; in short: as §1
[3] = Growth inhibition of human breast cancer cells after 48 hrs by coulter counter method; settings: Cancer cell lines; in short: as §1
HL-60(TB) = assay: Growth inhibition of human HL-60(TB) cells at 10 uM after 48 hrs by coulter counter method; settings: HL-60, 48 h, read-out: GI
In short: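 Single-dose screen on the NCI 60-line panel (leukemia subpanel). Compound is dissolved in DMSO and diluted in PBS, with final DMSO below 1%. Duplicate wells hold 6 × 10⁴ cells/ml at 37 °C, 5% CO₂, for 48 h. Cells are counted by Coulter counter after 10-fold saline dilution. Read-out is percent growth versus PBS/DMSO controls, expressed as % growth inhibition.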

NCI-H23 = assay: Growth inhibition of human NCI-H23 cells at 10 uM after 48 hrs by coulter counter method; settings: NCI-H23, 48 h, read-out: GI
In short: (§2)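 NCI 60-cell-line panel, single dose. Compound dissolved first in DMSO, then diluted in phosphate-buffered saline so that every final dilution held under 1% DMSO. Duplicate wells received cells at 6 × 10⁴ cells/ml. Controls held PBS/DMSO at the same dilution. Plates were incubated 48 h at 37 °C under 5% CO₂. Cells were then diluted 10-fold in saline and counted on a Coulter counter, with counts corrected for the dilution. Results are given as percent growth inhibition.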

NCI-H522 = assay: Growth inhibition of human NCI-H522 cells at 10 uM after 48 hrs by coulter counter method; settings: NCI-H522, 48 h, read-out: GI; in short: as §2
SF-268 = assay: Growth inhibition of human SF268 cells at 10 uM after 48 hrs by coulter counter method; settings: SF-268, 48 h, read-out: GI; in short: as §2
SNB-75 = assay: Growth inhibition of human SNB75 cells at 10 uM after 48 hrs by coulter counter method; settings: SNB-75, 48 h, read-out: GI; in short: as §2
UACC-257 = assay: Growth inhibition of human UACC257 cells at 10 uM after 48 hrs by coulter counter method; settings: UACC-257, 48 h, read-out: GI; in short: as §2
786-0 = assay: Growth inhibition of human 786-0 cells at 10 uM after 48 hrs by coulter counter method; settings: 786-0, 48 h, read-out: GI; in short: as §2
ACHN = assay: Growth inhibition of human ACHN cells at 10 uM after 48 hrs by coulter counter method; settings: read-out: GI; in short: as §2
UO-31 = assay: Growth inhibition of human UO31 cells at 10 uM after 48 hrs by coulter counter method; in short: as §2
MDA-MB-468 = assay: Growth inhibition of human MDA-MB-468 cells at 10 uM after 48 hrs by coulter counter method; settings: MDA-MB-468, 48 h, read-out: GI; in short: as §2
[4] = Growth inhibition of human colon cancer cells after 48 hrs by coulter counter method; settings: Cancer cell lines; in short: as §1
[5] = Growth inhibition of human CNS cancer cells after 48 hrs by coulter counter method; settings: Cancer cell lines; in short: as §1
[6] = read-out: LC50 (the source's name)

Structure (SMILES): O=C1CN2N=C(c3ccccc3)SC2=N1
- GI50 [1]: 8.9 µM
- TGI [1]: 16.6 µM
- CC50 [1, 6]: 42.3 µM
- GI50 [2]: 7.6 µM
- TGI [2]: 18.3 µM
- CC50 [2, 6]: 50.8 µM
- GI50 [3]: 6.9 µM
- TGI [3]: 23.7 µM
- CC50 [3, 6]: 71.3 µM
- inhibition of growth at 10 µM (HL-60(TB)): 21%
- inhibition of growth at 10 µM (NCI-H23): 21.6%
- inhibition of growth at 10 µM (NCI-H522): 46.5%
- inhibition of growth at 10 µM (SF-268): 20%
- inhibition of growth at 10 µM (SNB-75): 88.3%
- inhibition of growth at 10 µM (UACC-257): 48.4%
- inhibition of growth at 10 µM (786-0): 25.1%
- inhibition of growth at 10 µM (ACHN): 29.5%
- growth inhibition (GI) (UO-31): Active
- inhibition of growth at 10 µM (MDA-MB-468): 61.5%
- GI50 [4]: 9.4 µM
- LC50 [4]: 67.1 µM
- TGI [4]: 24.9 µM
- GI50 [5]: 8.7 µM
- TGI [5]: 18.8 µM
- CC50 [5, 6]: 51.3 µM

Source: ChEMBL document CHEMBL1926577, “Novel 1,3,4-heterodiazole analogues: synthesis and in-vitro antitumor activity” (2012)
